# High-throughput results deposited in PubChem BioAssay by Johns Hopkins Ion Channel Center.
# MrgX1 PAM: positive allosteric modulators of MrgX1, primary screen, HEK293 cells, Fluo-4 calcium flux; Mas-related G-protein coupled receptor member X1 (Homo sapiens), Q96LB2; FDSS; hits give high values; B-score at 10 µM; 310,000 compounds, 0.63% hits;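 active = plate-corrected calcium response at least 3 library SD above typical, normal starting fluorescence, not activating the receptor alone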;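 also: compound read alongside a low EC10 to EC30 dose of BAM8-22 agonist; peak minus trough fluorescence over baseline measured at the second addition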
# Target sequence (Q96LB2 whole entry, looked up): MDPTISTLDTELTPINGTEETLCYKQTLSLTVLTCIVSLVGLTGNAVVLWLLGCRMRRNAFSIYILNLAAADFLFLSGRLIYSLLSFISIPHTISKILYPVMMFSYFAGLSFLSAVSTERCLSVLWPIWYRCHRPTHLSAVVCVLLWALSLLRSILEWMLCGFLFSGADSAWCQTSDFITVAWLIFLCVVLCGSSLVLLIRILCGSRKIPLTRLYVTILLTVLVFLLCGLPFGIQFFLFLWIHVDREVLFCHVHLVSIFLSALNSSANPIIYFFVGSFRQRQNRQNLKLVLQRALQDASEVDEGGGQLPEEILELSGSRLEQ
# MrgX1 antagonist: antagonists of human MrgX1 receptor, primary screen, HEK293 cells, Fluo-4 calcium flux; BAM8-22 antagonism; hits give low values; B-score at 10 µM; AID 588676, 2011; 310,000 compounds, 1.3% hits;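 active = calcium-response B-score plate-corrected more than 3 library SD below zero, starting fluorescence within 5 deviations, no agonist response on first addition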;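 also: peak minus trough fluorescence over baseline after final BAM8-22 challenge near maximal dose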
# RGS4 block: RGS4 inhibitors, primary screen, cell-based, HEK293 M3R inducible RGS4, calcium flux. Regulator of G-protein signaling 4 (Homo sapiens), P49798. Fluo-4 calcium flux; hits give high values; triggered by carbachol at its EC20. B-score at 10 µM. 310,000 compounds, 0.45% hits;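 active = B-score, a plate-corrected calcium signal, over three deviations above library mean, with baseline fluorescence within five deviations of library mean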;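 also: RGS4 expression induced by doxycycline in cells with stable M3 receptor; B-score is computed from the integrated fluorescence ratio over baseline after carbachol; higher B-score means a larger calcium signal and so more RGS4 inhibition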
# Target sequence (P49798 whole entry, looked up): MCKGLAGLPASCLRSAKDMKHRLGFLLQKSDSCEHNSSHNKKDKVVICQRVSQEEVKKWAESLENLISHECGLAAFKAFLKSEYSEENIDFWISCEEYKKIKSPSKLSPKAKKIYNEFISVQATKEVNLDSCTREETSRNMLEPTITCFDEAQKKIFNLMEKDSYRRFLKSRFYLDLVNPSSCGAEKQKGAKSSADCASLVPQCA
# RGS4 pot: RGS4 potentiators or activators, primary screen, cell-based, HEK293 M3R inducible RGS4, calcium flux; carbachol calcium flux Fluo4; hits give low values; B-score at 10 µM; 310,000 compounds, 0.92% hits; AID 463111, 2010;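 active = B-score of the integrated calcium signal more than 4 SD below the library mean, with starting fluorescence not abnormally high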;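 also: negative B-score means reduced calcium response which marks RGS4 activation or potentiation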
#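 Material: M3R-expressing HEK293 line, RGS4 induced by doxycycline | Schedule: Overnight RGS4 induction, 30 min dye load 37 °C, 20 min compound RT | Measured by: Fluo4 fluorescence kinetic imaging of calcium | Read-out: Integrated calcium ratio converted to B score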
# MrgX1 ag: agonists of human MrgX1 receptor, primary screen, HEK293 cells, Fluo-4 calcium flux; Mas-related G-protein coupled receptor member X1 (Homo sapiens), Q96LB2; Fluo-4 calcium fluorescence, agonist mode; hits give high values; B-score at 10 µM; 310,000 compounds, 0.44% hits; AID 588627, 2011;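 active = calcium response B-score plate-corrected fluorescence ratio at least 3 library SD, with starting fluorescence B-score inside 5 SD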
#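 Test system: Stable human MrgX1 HEK293 cell line | Schedule: Overnight plating before 1 h dye loading | Read-out basis: Baseline-normalised fluorescence change ratio, B-scored | Detection: Kinetic calcium dye fluorescence, Fluo-4 NW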
# An asterisk follows results filed as active; i = inactive; . = no result given. The list is not random: actives were taken first. Their share in the collection is about 3.5%.
SMILES,MrgX1 PAM,MrgX1 antagonist,RGS4 block,RGS4 pot,MrgX1 ag
COC(=O)C1=NNC2(c3ccc(C)cc3)C(=O)N(c3ccc(C)cc3)C(=O)C12 (centres undefined),i,i,i,i,i
O=C(Nc1cccc(S(=O)(=O)N2CCOCC2)c1)c1ccc2c(=O)n3c(nc2c1)CCCCC3,i,i,i,-7.34*,i
CCc1occc(=O)c1Oc1cc(NN2CCCCC2)c([N+](=O)[O-])cc1[N+](=O)[O-],i,i,i,-8.2*,i
CN(CC(=O)Nc1cccc(F)c1)C(=O)c1ccc(N2CCOCC2)c([N+](=O)[O-])c1,i,i,i,i,i
COc1ccc(CCNC(=O)Cc2ccsc2)cc1,i,i,i,i,i
Cc1c(CCC(=O)N2CCC(C(=O)O)(c3ccccc3)CC2)c(=O)oc2cc3oc4c(c3cc12)CCCC4,i,-6.24*,i,i,i
N#C/C(=C\c1ccc([N+](=O)[O-])o1)c1nc2ccccc2[nH]1,i,-4.51*,i,i,i
C=CCNC(=O)C(C#N)c1nc2ccccc2nc1N1CCCCCC1 (centres undefined),7.65*,i,i,i,i
O=C(NCCc1ccccc1)c1ccc2nc(-c3ccco3)c(-c3ccco3)nc2c1,i,-7.87*,i,i,i
COc1ccc(CNC(=O)C(C#N)c2nc3ccccc3nc2N2CCCC2)cc1 (centres undefined),i,-5.07*,i,i,i
CCN1CCN(c2ccc(NC(=O)c3ccc4c(c3)[nH]c(=O)n4Cc3ccc(F)cc3)cc2)CC1,i,i,i,i,i
CCc1ccc([C@@H]2CC=C(C(=O)O)[C@H](c3ccccc3F)N2S(=O)(=O)c2ccc(C)cc2)cc1,6.82*,i,.,.,i
CCOC(=O)CNC(=O)Cn1cnc2c(nnn2-c2ccc(OC)cc2)c1=O,i,i,i,i,i
Cc1ccc(C(C(=O)NC2CCCC2)N(Cc2ccccc2)C(=O)c2csnn2)o1 (centres undefined),i,i,i,i,i
CCOC(=O)N1CCN(S(=O)(=O)c2ccc(C(=O)N(CCCN(C)C)c3nc4c(F)cc(F)cc4s3)cc2)CC1,i,-7.9*,i,i,i
N#CC(c1ccc(Cl)cc1)c1ccc2c(C(F)(F)F)cc(C(F)(F)F)nc2n1 (centres undefined),i,i,i,-8.07*,i
CC(C(=O)NCc1ccco1)c1ccc([N+](=O)[O-])cc1 (centres undefined),i,-4.52*,i,i,i
COc1cccc(C2=NOC(C(=O)NCCCn3ccnc3)C2)c1 (centres undefined),i,-6.55*,i,i,i
CCn1cc(CNC(=O)/C=C/c2ccc([N+](=O)[O-])cc2)cn1,i,i,i,i,i
CCc1ccc(N2CC(C(=O)N/N=C/c3ccccc3OC)CC2=O)cc1 (centres undefined),i,i,i,i,i
CC(=O)Nc1ccc(S(=O)(=O)Nc2cc([N+](=O)[O-])ccc2C)cc1,i,i,i,i,i
COc1ccc(NC(=O)C(=O)NCC(=O)Nc2cc(OC)ccc2OC)cc1,i,i,i,i,i
O=C(NC(=S)NNC(=O)c1ccccc1O)c1ccc([N+](=O)[O-])cc1,i,i,i,i,i
Cc1ccc2[nH]c(=O)c(CN(Cc3cccs3)Cc3nnnn3CC3CCCO3)cc2c1 (centres undefined),i,i,i,i,i
CCn1c(=O)c(C(=O)NNC(=O)c2ccc(Cl)cc2Cl)c(O)c2ccccc21,i,i,i,-7.85*,69*
SMILES,MrgX1 PAM,MrgX1 antagonist,RGS4 block,RGS4 pot,MrgX1 ag
COC(=O)c1ccc(CN2CCN(C(C)C)C(CCO)C2)cc1 (centres undefined),i,i,i,i,i
NS(=O)(=O)c1ccc(CCNC(=O)COC(=O)C2CCCN2C(=O)c2cccs2)cc1 (centres undefined),i,i,i,i,i
COC(=O)[C@@]1(Cc2ccc(OC)cc2)[C@H]2c3cc(C(=O)N(C)C)n(Cc4c(CO)[nH]cc(C)c4=O)c3C[C@H]2CN1C(=O)c1ccccc1,i,i,i,i,i
CCOc1ccc(S(=O)(=O)N2CCC(C(=O)NCc3ccncc3)CC2)cc1Cl,i,i,i,i,i
O=C(CSc1nnc(-c2ccccc2Cl)o1)N1CCCC1,i,i,i,i,i
CCOC(=O)N1CCN(C(=O)c2ccc(Cn3c(=S)[nH]c4ccc(Br)cc4c3=O)cc2)CC1,i,-5.6*,i,i,i
S=C(NNc1ccnc2cc(Cl)ccc12)Nc1ccccc1Cl,6.67*,i,i,i,i
N#Cc1ccccc1OCC(=O)NCC(c1cccs1)N1CCOCC1 (centres undefined),i,i,i,i,i
CN(C)CC/C=C1\c2cc(F)ccc2CSc2ccccc21,i,i,i,-8.8*,i
NC(=NCCCCCCN=C(N)/N=C(\N)Nc1ccc(Cl)cc1)/N=C(\N)Nc1ccc(Cl)cc1,i,-5.7*,i,i,i
COc1cc(SC)ccc1C(=O)NNC(=O)c1cc(C)oc1C,i,-4.84*,i,i,i
O=C1NC(=S)N(C(=O)c2ccc(F)cc2)/C1=C/c1ccccc1,i,-5.5*,i,i,i
Cc1ccc(C(=O)Nc2ccccc2[N+](=O)[O-])cc1S(=O)(=O)N1CCOCC1,8.03*,i,i,i,i
CCCCCC(=O)NNC(=S)NC(=O)c1ccc([N+](=O)[O-])cc1,i,i,i,i,60.9*
CCc1ccc2nc(N(CCCN(C)C)C(=O)c3ccc(S(=O)(=O)N4CCCC4)cc3)sc2c1,i,i,i,-10.7*,i
Nc1nc(CN2CCN(Cc3ccc4c(c3)OCO4)CC2)nc(Nc2ccccc2)n1,i,i,i,i,i
COc1ccc(NC(=O)CN(C)C(=O)c2ccc3c(c2)S(=O)(=O)N=C2CCCCCN23)cc1,i,i,i,i,i
CC1CCc2c(sc3nc(C(C)(C)C)nc(N4CCN(C(=O)CCl)CC4)c23)C1 (centres undefined),i,i,i,-7.6*,i
CN(Cc1ccccc1)S(=O)(=O)c1ccc(S(=O)(=O)N(Cc2ccc(F)cc2)C2CCCC2)cc1,i,-4.56*,i,i,i
CC(=O)N1CCOc2ccc(S(=O)(=O)NCCc3ccc(Cl)cc3)cc21,i,i,i,i,i
O=C1NC2(CCCC2)C(=O)N1CC(=O)N(Cc1ccccc1)c1ccccc1,i,i,i,i,i
COC(=O)c1cc(=O)n2c(-c3ccccc3)csc2n1,i,i,i,i,i
O=C(N/C(=C\c1cccnc1)C(=O)N1CCOCC1)c1ccco1,i,-4.95*,i,i,i
O=c1oc2ccccc2cc1-c1cn2cccnc2n1,i,i,i,i,i
Cc1ccc(-n2nc3c(=O)n(C(C)C(=O)NCCCc4ccccc4)nc(C)c3c2C)cc1 (centres undefined),i,-4.55*,i,i,i
Cc1cc(C)cc(NC(=O)Cc2ccc(-n3cccc3)cc2)c1,i,i,i,i,i
O=[N+]([O-])c1ccc(N2CCN(Cc3ccc(Br)o3)CC2)cc1,i,i,i,i,i
COc1ccc(-n2c(-c3ccc(Br)cc3)c[n+]3c2CCC3)cc1,i,i,i,-7.21*,i
